Ki data for 4 compounds are collected here from ChEMBL document CHEMBL1828568, “Novel imaging agents for β-amyloid plaque based on the N-benzoylindole core” (Bioorg Med Chem Lett, 2011).

Assay [1] is described as follows: Binding affinity to amyloid beta fibrils. An outline of the steps:
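Competitive binding to Aβ1–40 aggregates, with [125I]TZDM as the radiolabeled reference ligand displaced by unlabeled test compound. Run in triplicate and reported as mean ± SD.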

Assay [2] can be described thus: Displacement of [125I]TZDM from amyloid beta (1 to 40) aggregates after 2 hrs by gamma counting. In short, it runs like this:
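Competition binding against [125I]TZDM as radiolabeled standard, using Aβ1–40 aggregates; run in triplicate, results as mean ± SD.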
(In a radioligand displacement assay an active substance lowers the binding of a labelled ligand.)

In general, Ki refers to a measure of affinity in units of concentration, obtained from inhibition or displacement. Low values mean a stronger hold on the target, high ones a looser hold on the target. `COc1ccc2cc([C@H](C)C(=O)O)ccc2c1` [NAPROXEN]: the inhibition constant Ki in assay [1] was 5.7 nM.

Compound `O=C(/C=C/c1ccccc1)n1ccc2cc(Br)ccc21` displayed a Ki in assay [2] of 18.9 nM.

With `CC(C)Cc1ccc([C@H](C)C(=O)O)cc1` [DEXIBUPROFEN], in assay [1], the Ki came to 44.4 nM.

In assay [2], `COc1ccc(/C=C/C(=O)n2ccc3cc(I)ccc32)cc1` displayed a Ki of 10.2 nM.
